Assay results as given in ChEMBL document CHEMBL2321692, “De novo fragment design: a medicinal chemistry approach to fragment-based lead generation” (J Med Chem, 2013).

What was measured:
[1] = test system: Hepatitis C virus; assay: Inhibition of HCV NS5B570n-Con1 expressed in Escherichia coli assessed as radiolabeled nucleotide monophosphate incorporation into acid-insoluble RNA products after 2 hrs by scintillation counting analysis; parameters: species or system Hepacivirus hominis; settings: Con1, 2 h
How it was run: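 IC₅₀ in the NS5B polymerase enzyme assay using genotype 1b NS5B, Con1 strain.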

[2] = Binding affinity to HCV NS5B570n-BK expressed in Escherichia coli by surface plasma resonance assay; format: cell-free, Hepatitis C virus (isolate BK)
How it was run: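 Kinetic dissociation constant (K_D) measured against genotype 1b NS5B polymerase, BK strain, by surface plasmon resonance.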

[3] = Inhibition of HCV NS5B570n-BK expressed in Escherichia coli assessed as radiolabeled nucleotide monophosphate incorporation into acid-insoluble RNA products after 2 hrs by scintillation counting analysis; parameters: species or system Hepatitis C virus (isolate BK)

Structure (SMILES)	IC50 [1] [µM]	Kd [2] [µM]	IC50 [3] [µM]
O=C1CNC(=O)N1Cc1ccccc1	> 1000	–	–
c1ccc(NNc2ncnc3[nH]ncc23)cc1	–	78	130
O=C1CNC(=O)N1Cc1ccc(Cl)c(Cl)c1	> 1000	–	–
CC(C)(C)c1ccc(CN2C(=O)CNC2=O)cc1	364	400	–
CC1NC(=O)N(Cc2ccc(C(C)(C)C)cc2)C1=O (configuration not stated)	220	144	–
CCC1NC(=O)N(Cc2ccc(C(C)(C)C)cc2)C1=O (configuration not stated)	108	93	–
CC(C)C1NC(=O)N(Cc2ccc(C(C)(C)C)cc2)C1=O (configuration not stated)	21	18	–
CC(C)(C)c1ccc(Cc2ccc[nH]c2=O)cc1	431	–	–
Cc1ccccc1Oc1cccc(-c2ccc[nH]c2=O)c1	80	–	–
CC(C)(C)c1cccc(-c2ccc[nH]c2=O)c1	4	5.8	–
COc1ccc(-c2ccc[nH]c2=O)cc1C(C)(C)C	–	0.57	–
